Columns and labels:
Nrf2 signal pathway = assay: Western blot of Nrf2 signal pathway proteins in HepG-2 cells; format: cell-based
[1] = system: P-gp–mediated efflux and CYP3A-mediated metabolism; settings: rat, one single dose of Sch B 0.024 mM/kg; cited from earlier work
CYP3A = settings: read-out: IC50 value, inhibition of CYP3A activity; rat liver microsomes; cited from earlier work
Nrf2 pathway = assay: Western blot of Nrf2 pathway proteins in mice liver tissue; format: in vivo; settings: Sch B 25.0–100.0 mg/kg oral, 21 days, Western blotting
Outline: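 Mice were dosed orally once daily for 21 days (25.0, 50.0, 100 mg/kg, in 0.5% sodium carboxymethylcellulose). Frozen liver extracts were assayed for protein by Bradford, and equal protein was run on SDS-PAGE and blotted to PVDF. Membranes were blocked in 5% nonfat milk/TBS, probed with anti-Nrf2, HO-1, NQO1, GST or GR at 4°C overnight, then HRP secondary for 1 h at room temperature. Detection was by ECL on X-ray film.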

CYP3A1 mRNA = settings: rat primary hepatocytes, Sch B 0.1 µM; cited from earlier work
mice liver [2] = assay: Histopathological analysis of H&E-stained mice liver sections; format: in vivo
Outline: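 Mice were given test compound (25.0, 50.0, 100 mg/kg) by mouth daily for 21 days in 0.5% sodium carboxymethylcellulose and killed 24 h after the last dose. Liver was fixed in neutral buffered formalin, embedded in paraffin, cut at 5 μm and stained with H&E.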

mice liver [3] = assay: TUNEL immunofluorescence staining of mice liver; format: in vivo; settings: 100 mg/kg Sch B oral, 21 days
Outline: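 After 21 days of daily oral test compound (25.0–100 mg/kg, 0.5% sodium carboxymethylcellulose), paraffin liver sections (10 μm) were treated with 3% H2O2 in methanol for 10 min and blocked with 1% BSA/PBS for 30 min. They were incubated with […] at 4°C overnight, then Alexa Fluor donkey anti-rabbit (1:500) for 1 h at 37°C. Nuclei were stained with DAPI and sections imaged by fluorescence microscopy. n=6.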

[4] = system: CYP450 (CYP1A2/2C9/2D6/2E1/3A4); assay: Microsomal CYP450 activity detection; format: in vivo, mice; settings: Sch B 25.0, 50.0 and 100.0 mg/kg oral, 21 days, dose-dependent
Outline: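 Livers came from mice dosed orally for 21 days (25.0–100 mg/kg). Livers (~2 g) were homogenised at 4°C in phosphate buffer pH 7.4 with 1.0 mM EDTA and 250 mM sucrose, spun at 9,000× g then 100,000× g, and the pellet resuspended with 250 mM glycerol. Microsomes (0.5 mg/mL) were incubated with a probe cocktail: phenacetin 10 μM, tolbutamide 100 μM, dextromethorphan 2.5 μM, chlorzoxazone 20 μM, midazolam 5 μM. Reactions ran 30 min with 1 mM NADPH and were stopped with methanol. Metabolites were measured by LC–MS/MS.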

[5] = Sch B 5 µM, 48-hour incubation, Western blot

Compound	effect on Sch B-induced activation of Nrf2 and GST expression (Nrf2 signal pathway; ABT 0.5 mM combined with Sch B 5 µM, 48 hours)	tacrolimus bioavailability [1]	IC50 (CYP3A) [µM]	protein expression of NQO-1 and GST in mice liver (Nrf2 pathway)	Nrf2 expression in mice liver (Nrf2 pathway; dose-dependent)	expression of CYP3A1 mRNA (CYP3A1 mRNA)	centrilobular hepatocellular infiltration of lymphocytes (mice liver [2]; 100 mg/kg Sch B oral, 21 days, H&E-stained liver sections)	hepatotoxicity in mice (mice liver [2]; highest dose (100 mg/kg) only, oral, 3 weeks)	positive TUNEL cell in liver (mice liver [3])	CYP450 (CYP1A2/2C9/2D6/2E1/3A4) activities in livers of mice [4]	HO-1 and GR protein expression (Nrf2 signal pathway; [5])	expression of GST (Nrf2 signal pathway; [5])	expression of Nrf2 (Nrf2 signal pathway; [5])
Nn1nnc2ccccc21 [ABT, 1-aminobenzotriazolea, reference compound]	suppressed												
COc1cc2c(c(OC)c1OC)-c1c(cc3c(c1OC)OCO3)CC(C)C(C)C2 (stereo not shown) [Sch B, Schisandrin B]		increase	5.51	dose-dependent increase	upregulated	significantly increase	clearly evident	mild hepatotoxicity	very limited	considerably increased	no changes	upregulated	upregulated

— publication PMC6267698 (Drug Design, Development and Therapy, 2018)
